Reference: ChEMBL document CHEMBL1144293, “4-(2-Pyridyl)piperazine-1-benzimidazoles as potent TRPV1 antagonists” (Bioorg Med Chem Lett, 2005)

Legend:
[1] = target: T1, Transient receptor potential cation channel subfamily V member 1 (Homo sapiens, UniProt Q8NER1); experiment: Antagonist activity in capsaicin-induced FLIPR assays in HEK293 cells expressing human TRPV1; assay type: functional, cell-based
Summary of the method: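 HEK293 cells stably expressing human TRPV1; channel activated with 100 nM capsaicin and block of the calcium influx read on a fluorometric imaging plate reader (FLIPR). IC50 given as mean ± SEM of at least three determinations.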

[2] = target: T1, Transient receptor potential cation channel subfamily V member 1; experiment: Antagonist activity in pH 5.5-induced FLIPR assays in HEK293 cells expressing human TRPV1; assay type: functional, cell-based
Summary of the method: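 Human TRPV1-expressing HEK293 line stimulated by low pH (pH 5.5) as agonist; antagonism measured as inhibition of calcium influx by FLIPR. IC50 reported as mean ± SEM from at least three determinations.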

[3] = Bioavailability in rat at single dose of 30 mg/kg orally; settings: in vivo, oral
[4] = Clearance value in rat at single dose of 3 mg/kg iv dose; settings: in vivo
[5] = Time taken for cmax value in rat at single dose of 30 mg/kg oral dose; assay type: ADME, organism-based; design: dose 30 mg/kg, route oral; settings: in vivo
Summary of the method: (§1)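 Rat pharmacokinetics: systemic exposure estimated after a single 3 mg/kg intravenous dose and, separately, a single 30 mg/kg oral dose. Parameters derived include Vd, CL, terminal t1/2, Tmax, Cmax and oral bioavailability (F%).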

[6] = Terminal half life value in rat at single dose of 3 mg/kg iv dose; settings: in vivo
[7] = Bioavailability in rat (single dose 30 mg/kg p.o.); assay type: ADME, organism-based; settings: in vivo, po; summary of the method: as §1
[8] = Cmax value in rat at single dose of 30 mg/kg oral dose; assay type: ADME, organism-based; design: dose 30 mg/kg, route oral; settings: in vivo; summary of the method: as §1
[9] = Terminal half life value in rat at single dose of 3 mg/kg intravenously; assay type: ADME, organism-based; design: dose 3 mg/kg, route intravenous; settings: in vivo, iv; summary of the method: as §1
[10] = Volume distribution in rat at single dose of 3 mg/kg intravenously; assay type: ADME, organism-based; design: dose 3 mg/kg, route intravenous; settings: in vivo, iv; summary of the method: as §1
[11] = Clearance value in rat at single dose of 3 mg/kg intravenously; assay type: ADME, organism-based; design: dose 3 mg/kg, route intravenous; settings: in vivo, iv; summary of the method: as §1

T1 sequence (Q8NER1 whole entry): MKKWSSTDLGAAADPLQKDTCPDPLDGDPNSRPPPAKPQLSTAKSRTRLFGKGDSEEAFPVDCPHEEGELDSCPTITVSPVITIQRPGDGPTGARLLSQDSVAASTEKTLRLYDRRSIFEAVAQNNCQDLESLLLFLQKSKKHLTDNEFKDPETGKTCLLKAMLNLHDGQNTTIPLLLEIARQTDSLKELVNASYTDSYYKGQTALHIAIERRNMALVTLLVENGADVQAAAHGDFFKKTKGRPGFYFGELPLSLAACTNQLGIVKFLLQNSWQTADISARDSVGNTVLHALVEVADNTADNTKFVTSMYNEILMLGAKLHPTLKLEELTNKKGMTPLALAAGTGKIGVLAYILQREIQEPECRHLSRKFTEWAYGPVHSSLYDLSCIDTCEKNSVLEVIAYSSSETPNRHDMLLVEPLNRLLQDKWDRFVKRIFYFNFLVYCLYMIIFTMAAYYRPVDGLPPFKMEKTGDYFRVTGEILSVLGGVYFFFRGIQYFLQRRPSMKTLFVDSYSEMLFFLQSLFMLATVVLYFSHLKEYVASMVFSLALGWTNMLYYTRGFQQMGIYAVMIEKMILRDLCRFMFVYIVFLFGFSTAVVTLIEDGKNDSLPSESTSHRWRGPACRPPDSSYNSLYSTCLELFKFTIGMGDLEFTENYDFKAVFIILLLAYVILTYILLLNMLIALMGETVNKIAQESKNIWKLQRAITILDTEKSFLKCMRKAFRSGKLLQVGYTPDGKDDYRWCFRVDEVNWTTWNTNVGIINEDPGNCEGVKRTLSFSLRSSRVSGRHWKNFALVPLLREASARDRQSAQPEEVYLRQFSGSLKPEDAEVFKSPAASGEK

Row | IC50 [1] | IC50 [2] | SMILES | also measured
1 | 2140 nM | > 10000 nM | CC(C)(C)c1ccc2oc(N3CCN(c4ncccc4Cl)CC3)nc2c1 | 
2 |  | 1410 nM | C[C@@H]1CN(c2ncccc2Cl)CCN1c1nc2cc(C(C)(C)C)ccc2o1 | 
3 | 776 nM | > 10000 nM | C[C@@H]1CN(c2nsnc2Cl)CCN1c1nc2ccc(C(C)(C)C)cc2[nH]1 | 
4 | 113 nM | 10000 nM | Cc1cc2nc(N3CCN(c4ncccc4Cl)C[C@H]3C)[nH]c2cc1C | 
5 | 5450 nM | > 25000 nM | Cc1cc2nc(N3CCN(c4ncccc4Cl)CC3)n(C)c2cc1C | 
6 | 325 nM |  | C[C@@H]1CN(c2ncccc2Cl)CCN1c1nc2ccc(Cl)cc2[nH]1 | 
7 | 5770 nM | > 25000 nM | Cc1cc2nc(N3CCN(c4ncccc4Cl)C[C@@H]3C)[nH]c2cc1C | 
8 | 90.4 nM | 104 nM | C[C@@H]1CN(c2ncccc2Cl)CCN1c1nc2ccc(C(C)(C)C)cc2[nH]1 | bioavailability [3]: 19.7%; clearance [4]: 133 mL/min/kg; Tmax [5]: 180 min; half-life [6]: 36 min; bioavailability [7]: 19.7%; Cmax [8]: 300 ng/mL; half-life [9]: 35.4 min; Vd [10]: 6.87 L/kg; clearance [11]: 134 mL/min/kg
9 | 32.4 nM | 1780 nM | C[C@@H]1CN(c2ncccc2C(F)(F)F)CCN1c1nc2ccc(C(C)(C)C)cc2[nH]1 | 
10 | 136 nM | 1690 nM | CC(C)(C)c1ccc2nc(N3CCN(c4ncccc4Cl)CC3)[nH]c2c1 | 
11 | 665 nM |  | COc1ccc2nc(N3CCN(c4ncccc4Cl)C[C@H]3C)[nH]c2c1 | 
12 |  | 597 nM | Cc1cccnc1N1CCN(c2nc3ccc(C(C)(C)C)cc3[nH]2)[C@H](C)C1 | 
13 |  |  | CC(C)(C)c1ccc(NC(=O)N2CCN(c3ncccc3Cl)CC2)cc1 | bioavailability [7]: 15%
14 | 948 nM | 3610 nM | C[C@H]1CN(c2ncccc2Cl)CCN1c1nc2ccc(C(C)(C)C)cc2[nH]1 | 
